CHRM5 PAM – potentiates acetylcholine response at human M5 receptor; P08912; CHO-K1 hM5, Fluo-8 calcium, ACh EC20 PAM; 0% = ACh EC20, 100% = ACh EC100; activation, % at 3 µM; 360,000 tested, 0.3% active; AID 624038;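 active = activation above the run cutoff, the mean activation of all test compounds plus 3 SD, cut at about 18% in these data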
Target sequence (P08912 whole entry, looked up): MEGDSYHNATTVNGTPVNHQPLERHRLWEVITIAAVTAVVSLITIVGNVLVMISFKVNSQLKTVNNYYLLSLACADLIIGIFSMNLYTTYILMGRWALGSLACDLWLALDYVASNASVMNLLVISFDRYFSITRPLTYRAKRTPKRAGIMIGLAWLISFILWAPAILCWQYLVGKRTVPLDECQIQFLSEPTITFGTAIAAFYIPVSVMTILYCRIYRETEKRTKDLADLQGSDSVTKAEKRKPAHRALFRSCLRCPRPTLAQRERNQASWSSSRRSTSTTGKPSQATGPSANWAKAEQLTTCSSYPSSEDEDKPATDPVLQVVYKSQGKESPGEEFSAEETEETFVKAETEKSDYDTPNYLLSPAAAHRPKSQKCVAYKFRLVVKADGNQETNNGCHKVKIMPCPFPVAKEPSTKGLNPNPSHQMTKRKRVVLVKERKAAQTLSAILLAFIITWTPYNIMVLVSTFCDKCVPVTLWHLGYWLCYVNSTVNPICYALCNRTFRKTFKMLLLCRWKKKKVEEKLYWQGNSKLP
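Probe or stimulus: acetylcholine, EC20 level; Assay system: human M5 receptor in CHO-K1 cells; Schedule: compound preincubation 140 s before EC20 acetylcholine addition; Technique: intracellular calcium via Fluo-8 fluorescence; Dosing: single-point, 3 µM nominal; Read-out basis: percent activation from peak-over-basal fluorescence ratio, scaled EC20-to-EC100 acetylcholine; Repeats: one well per compound, no replicates.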
M4 antag – CHRM4 antagonism in calcium assay; CHO-hM4 cells, ACh EC80, Fluo-8 calcium fluorescence; inhibition, % at 3 µM; 360,000 tested, 0.73% active;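 active = inhibition above its plate's cutoff, the mean inhibition of sample wells plus 3 SD, cut at about 27% in these data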;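 note: 0% = acetylcholine EC80 with DMSO and 100% = DMSO without agonist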
M5 antag – blocks acetylcholine activation of human M5 receptor. CHO-hM5 cells, Fluo-8 calcium fluorescence, ACh EC80. inhibition, % at 3 µM. 360,000 tested, 0.59% active. AID 624040. P08912;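 active = inhibition above a per-plate cutoff, the mean of that plate's test compounds plus 3 SD, cut at about 27% in these data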;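 note: 0% = acetylcholine EC80 with DMSO and 100% = DMSO without agonist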
CHRM4 agonist – CHRM4 agonism in calcium assay; P08173; CHO-K1 hM4/Gqi5, Fluo-8 calcium fluorescence; vehicle 0%, full acetylcholine response 100%; activation, % at 3 µM; 360,000 tested, 0.14% active;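 active = activation above the run mean over all test wells plus 3 SD, cut at about 32% in these data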;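 note: peak over basal fluorescence ratio per well then scaled between controls; 0% = DMSO wells and 100% = acetylcholine at EC100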
M4 PAM – CHRM4 positive allosteric modulation; P08173; CHO-K1 hM4/Gqi5, Fluo-8 calcium fluorescence, ACh EC20; 0% = ACh EC20, 100% = maximal ACh; activation, % at 3 µM; 360,000 tested, 0.4% active; AID 624126;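 active = activation above its plate's cutoff, the mean activation of sample wells plus 3 SD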
M5 ag – agonists of human muscarinic M5 receptor (CHRM5); AID 624037; CHO-K1 hM5 cells, Fluo-8 calcium fluorescence; 0% DMSO wells, 100% maximal acetylcholine response; 360,000 tested, 0.19% active; activation, % at 3 µM;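 active = activation above the run's mean over test compounds plus 3 SD, cut at about 23% in these data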;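 note: signal is peak over basal fluorescence ratio across the kinetic read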
* = called active by the depositor. A selection: hits, their analogues and other compounds. The true share with any hit is near 1.8%.

SMILES | CHRM5 PAM | M4 antag | M5 antag | CHRM4 agonist | M4 PAM | M5 ag
Cc1ccc(OCC(=O)N/N=C\c2cccn2C)c([N+](=O)[O-])c1 | 1.3 | -3.2 | 4.8 | 1.4 | 2.8 | -1.2
CC(=O)NC(c1ccccc1)c1cc([N+](=O)[O-])c2cccnc2c1O (stereo not given) | 22.3* | -4.7 | -12.8 | 0.8 | 5.7 | 2.9
CN1CCCN=C1COC(=O)C(O)(c1ccccc1)C1CCCCC1 (stereo not given) | -18.5 | 99.2* | 98.7* | 0.8 | -18.2 | -1.6
CCC(CC)c1nnc(NC(=O)CCc2ccccc2)s1 | -0.9 | -3.8 | 8.3 | -0.1 | 15.1* | 3.3
O=C1c2ccc([N+](=O)[O-])cc2C(=O)N1Cc1cccnc1 | -8.5 | 3.2 | -2.1 | 0.7 | -0.2 | -1.2
COc1ccc(N2CCN(CC(=O)NC(=O)NCc3ccco3)CC2)cc1 | 4.5 | 4.0 | -2.1 | 0.8 | 3.1 | -0.7
CCN(CC)CC(=O)N1c2ccccc2Sc2ccc(Cl)cc21 | -48.9 | 85.4* | 96.9* | -0.2 | -18.3 | -16.9
COc1ccc(CCN2CCC(CN3C(=S)NC[C@@H]3CC(C)C)CC2)cc1OC | 1.1 | 20.1 | -0.9 | -0.3 | -13.1 | -3.5
Cc1noc(C)c1C(=O)OCC(=O)Nc1ccc(N2CCOCC2)cc1 | -0.5 | -7.1 | 11.3 | 0.7 | 20.1* | 1.3
CC1CCCCC1NC(=O)COC(=O)c1ccc2c(c1)NC(=O)CS2 (stereo not given) | -4.3 | -3.1 | 11.2 | 4.0 | 1.8 | 2.1
Cc1ccc(NC(=O)COC(=O)CCC(=O)c2cccs2)cc1S(=O)(=O)N1CCOCC1 | 9.2 | 31.5* | -3.0 | 12.5 | 20.5 | -0.6
Cn1c(Br)nc2c1c(=O)n(CC(O)COc1ccccc1)c(=O)n2C (stereo not given) | -7.7 | 1.5 | 3.4 | 34.3* | -4.3 | 0.5
CCOC(=O)N1CCC(N2CCCC(C(=O)c3cc(C)c(OC)c(C)c3)C2)CC1 (stereo not given) | -19.7 | 21.4 | 35.8* | 2.5 | -15.9 | -11.1
NCCCC[C@H]1CN=C(N)N1CCC12CC3CC(CC(C3)C1)C2 | -9.3 | 53.5* | 13.7 | 2.6 | -14.4 | -12.0
COc1ccc(N2CC(C(=O)N3CCN(c4ccccc4)CC3)CC2=O)cc1 (stereo not given) | -13.3 | 3.6 | 31.5* | 1.4 | 0.0 | -3.7
O=C(NC(=S)NNC(=O)c1ccccc1[N+](=O)[O-])c1ccc(Br)cc1 | 5.6 | -13.9 | 1.5 | 0.0 | 6.2 | 0.9
COC(=O)CCCCCCCCCC[N+]1(C)CCCCC1 | -3.3 | 30.7* | 3.4 | 0.2 | -14.1 | -8.9
CCCCCCCCCC[n+]1cccc(C(=O)N(CC)CC)c1 | -14.7 | 44.1* | 8.0 | -0.4 | -17.5 | -10.3
O=C(NCCCn1ccnc1)C(=O)NCC(c1ccco1)N1CCN(c2ccccc2)CC1 (stereo not given) | 0.0 | 33.0* | 3.8 | 1.6 | -6.3 | -0.5
CCOC(=O)[C@]12CCCC=C1N(CCc1ccc(OC)c(OC)c1)C(=O)[C@H](CC(=O)NCCCCc1ccccc1)C2 | 3.0 | -11.8 | -7.5 | 19.0 | -6.3 | -0.8
O=C(NC1CCCCC1)C(c1ccc(F)cc1)N(C(=O)c1csnn1)C1CC1 (stereo not given) | 5.3 | -11.5 | -4.0 | 0.4 | 19.4* | -0.5
Cc1cnc(NC(=O)Nc2ccc(OCc3ccccc3)cc2)c(Br)c1 | -3.8 | 9.4 | 4.1 | 0.7 | -1.8 | -1.0
O=C1CCCc2c1nc(-c1ccc([N+](=O)[O-])cc1)n2O | 3.7 | 10.9 | 3.6 | 3.2 | 2.7 | -0.2
COc1ccc(NS(=O)(=O)c2ccc(-c3coc(C)n3)cc2)cc1 | 2.8 | 0.5 | -5.1 | 9.7 | 5.3 | 4.9
COc1cccc(-c2cc(C(=O)N3CCN(c4ncccn4)CC3)c3ccccc3n2)c1 | -15.9 | 23.0 | 16.5 | 14.3 | -8.8 | 3.8

Screens deposited in PubChem BioAssay by The Scripps Research Institute Molecular Screening Center.
